Test results taken from ChEMBL document CHEMBL1122299, “Potential cerebral perfusion agents: synthesis and evaluation of a radioiodinated vinylalkylbarbituric acid analogue” (J Med Chem, 1983).

Legend:
Rattus norvegicus [1] = assay: Distribution of radioactivity in brain tissue of rats at 2 hr after an intravenous injection; Value expressed as mean % injected dose, Range- 0.08-0.13; type: ADME, organism-based; conditions: in vivo
Outline: (§1)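 Female Fischer 344 rats (10–12 wk, 170–200 g; food and water ad libitum) under ether received 7.95 μCi 125I-labeled agent (sp act ~155 mCi/mmol) in pH 7.4 phosphate buffer, filtered, via lateral tail vein. Four rats per time point (2 min–1 day). Killed by cervical fracture under ether; organs excised, saline-rinsed, blotted, weighed, gamma-counted; mean % injected dose/g with range.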

Rattus norvegicus [2] = assay: Distribution of radioactivity in brain tissue of rats at 4 hr after an intravenous injection; Value expressed as mean % injected dose, Range- 0.03-0.04; type: ADME, organism-based; conditions: in vivo; outline: as §1
Rattus norvegicus [3] = assay: Distribution of radioactivity in liver tissue of rats at 1 hr after an intravenous injection; Value expressed as mean % injected dose, Range- 0.71-0.93; type: ADME, organism-based; conditions: in vivo; outline: as §1
Rattus norvegicus [4] = assay: Ratio between the distribution of radioactivity of brain to that of blood tissue of rats at 30 min after an intravenous administration; type: ADME, organism-based; conditions: 0.5 h
Outline: (§2)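 Same rats (four per time point, 2 min–1 day) after a 7.95 μCi tail-vein dose of 125I-labeled agent in pH 7.4 phosphate buffer. Brain and blood were excised, weighed and gamma-counted as % injected dose/g. The ratio compares brain to blood radioactivity and is reported as a mean.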

Rattus norvegicus [5] = assay: Distribution of radioactivity in blood of rats at 4 hr after an intravenous injection; Value expressed as mean % injected dose, Range- 0.45-0.48; type: ADME, organism-based; conditions: in vivo; outline: as §1
Rattus norvegicus [6] = assay: Distribution of radioactivity in thyroid tissue of rats at 1 day after an intravenous injection; Value expressed as mean % injected dose, Range- 406-499; type: ADME, organism-based, Thyroid gland; conditions: in vivo, 24 h; outline: as §1
Rattus norvegicus [7] = assay: Distribution of radioactivity in thyroid tissue of rats at 2 mins after an intravenous injection; Value expressed as mean % injected dose, Range- 6.65-8.0.8; type: ADME, organism-based, Thyroid gland; conditions: in vivo; outline: as §1
Rattus norvegicus [8] = assay: Ratio between the distribution of radioactivity of brain to that of blood tissue of rats at 1 day after an intravenous administration; type: ADME, organism-based; conditions: 24 h; outline: as §2
Rattus norvegicus [9] = assay: Distribution of radioactivity in blood of rats at 2 mins after an intravenous injection; Value expressed as mean % injected dose, Range = 0.88-1.15; type: ADME, organism-based; conditions: in vivo; outline: as §1
Rattus norvegicus [10] = assay: Distribution of radioactivity in heart tissue of rats at 5 mins after an intravenous injection; Value expressed as mean % injected dose, Range- 1.13-1.29; type: ADME, organism-based; conditions: in vivo; outline: as §1
Rattus norvegicus [11] = assay: Distribution of radioactivity in lung tissue of rats at 1 day after an intravenous injection; Value expressed as mean % injected dose, Range- 0.02-0.03; type: ADME, organism-based; conditions: in vivo, 24 h; outline: as §1
Rattus norvegicus [12] = assay: Distribution of radioactivity in lung tissue of rats at 2 mins after an intravenous injection; Value expressed as mean % injected dose, Range- 1.17-1.42; type: ADME, organism-based; conditions: in vivo; outline: as §1
Rattus norvegicus [13] = assay: Distribution of radioactivity in lung tissue of rats at 4 hr after an intravenous injection; Value expressed as mean % injected dose, Range- 0.28-0.31; type: ADME, organism-based; conditions: in vivo; outline: as §1
Rattus norvegicus [14] = assay: Distribution of radioactivity in heart tissue of rats at 30 mins after an intravenous injection; Value expressed as mean % injected dose, Range- 0.55-0.82; type: ADME, organism-based; conditions: in vivo, 0.5 h; outline: as §1
Rattus norvegicus [15] = assay: Ratio between the distribution of radioactivity of brain to that of blood tissue of rats at 1 hr after an intravenous administration; type: ADME, organism-based; outline: as §2
Rattus norvegicus [16] = assay: Distribution of radioactivity in brain tissue of rats at 5 mins after an intravenous injection; Value expressed as mean % injected dose, Range- 0.74-0.94; type: ADME, organism-based; conditions: in vivo; outline: as §1
Rattus norvegicus [17] = assay: Ratio between the distribution of radioactivity of brain to that of blood tissue of rats at 2 min after an intravenous administration; type: ADME, organism-based; outline: as §2
Rattus norvegicus [18] = assay: Distribution of radioactivity in liver tissue of rats at 2 mins after an intravenous injection; Value expressed as mean % injected dose, Range- 2.91-3.53; type: ADME, organism-based; conditions: in vivo; outline: as §1
Rattus norvegicus [19] = assay: Distribution of radioactivity in thyroid tissue of rats at 5 mins after an intravenous injection; Value expressed as mean % injected dose, Range- 6.19-7.22; type: ADME, organism-based, Thyroid gland; conditions: in vivo; outline: as §1
Rattus norvegicus [20] = assay: Distribution of radioactivity in heart tissue of rats at 2 hr after an intravenous injection; Value expressed as mean % injected dose, Range- 0.24-0.38; type: ADME, organism-based; conditions: in vivo; outline: as §1
Rattus norvegicus [21] = assay: Distribution of radioactivity in thyroid tissue of rats at 4 hr after an intravenous injection; Value expressed as mean % injected dose, Range- 156-207; type: ADME, organism-based, Thyroid gland; conditions: in vivo; outline: as §1
Rattus norvegicus [22] = assay: Distribution of radioactivity in heart tissue of rats at 1 hr after an intravenous injection; Value expressed as mean % injected dose, Range- 0.5-0.63; type: ADME, organism-based; conditions: in vivo; outline: as §1
Rattus norvegicus [23] = assay: Distribution of radioactivity in liver tissue of rats at 4 hr after an intravenous injection; Value expressed as mean % injected dose, Range- 0.19-0.23; type: ADME, organism-based; conditions: in vivo; outline: as §1
Rattus norvegicus [24] = assay: Distribution of radioactivity in heart tissue of rats at 2 mins after an intravenous injection; Value expressed as mean % injected dose, Range- 1.35-1.55; type: ADME, organism-based; conditions: in vivo; outline: as §1

In the case of `CCC1(CCC/C=C/I)C(=O)NC(=O)NC1=O`, the Activity (Rattus norvegicus [1]) is reported as 0.1, the Activity (Rattus norvegicus [2]) is reported as 0.03 and the Activity (Rattus norvegicus [3]) is reported as 0.82. The Ratio (Rattus norvegicus [4]) was 0.36, the Activity (Rattus norvegicus [5]) was 0.46 and the Activity (Rattus norvegicus [6]) was 434. It also gave an Activity (Rattus norvegicus [7]) of 7.64, a Ratio (Rattus norvegicus [8]) of 0.26 and an Activity (Rattus norvegicus [9]) of 1. It also gave an Activity (Rattus norvegicus [10]) of 1.23, an Activity (Rattus norvegicus [11]) of 0.02 and an Activity (Rattus norvegicus [12]) of 1.31. For the same compound, the Activity (Rattus norvegicus [13]) was 0.29, the Activity (Rattus norvegicus [14]) was 0.71 and the Ratio (Rattus norvegicus [15]) was 0.2. It also gave an Activity (Rattus norvegicus [16]) of 0.82, a Ratio (Rattus norvegicus [17]) of 0.83 and an Activity (Rattus norvegicus [18]) of 3.19. The Activity (Rattus norvegicus [19]) was 6.84, the Activity (Rattus norvegicus [20]) was 0.33 and the Activity (Rattus norvegicus [21]) was 178. For the same compound, the Activity (Rattus norvegicus [22]) was 0.56, the Activity (Rattus norvegicus [23]) was 0.21 and the Activity (Rattus norvegicus [24]) was 1.49.
